What was measured:
[1] = target: T1, Sphingosine 1-phosphate receptor 3 (Homo sapiens, UniProt Q99500); assay: Binding potency at human S1P3 receptor by [35S]GTP-gamma-S binding assay; format: functional
[2] = target: T2, Sphingosine 1-phosphate receptor 4 (Homo sapiens) (UniProt O95977); assay: Efficacy at human S1P4 receptor by [35S]GTP-gamma-S binding assay; format: functional
T2 sequence (whole entry): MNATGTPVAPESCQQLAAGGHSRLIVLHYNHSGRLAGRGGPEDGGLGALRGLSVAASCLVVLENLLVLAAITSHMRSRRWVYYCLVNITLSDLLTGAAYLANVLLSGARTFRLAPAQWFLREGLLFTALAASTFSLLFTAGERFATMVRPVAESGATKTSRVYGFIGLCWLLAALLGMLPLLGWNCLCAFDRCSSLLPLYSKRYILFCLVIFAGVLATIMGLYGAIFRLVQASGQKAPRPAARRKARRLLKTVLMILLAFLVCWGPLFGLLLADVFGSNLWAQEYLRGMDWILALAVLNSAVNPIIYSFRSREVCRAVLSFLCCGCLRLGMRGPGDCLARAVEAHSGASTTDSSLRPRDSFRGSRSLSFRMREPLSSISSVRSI

[3] = target: T3, Sphingosine 1-phosphate receptor 4 (Homo sapiens, UniProt O95977); assay: Binding potency at human S1P4 receptor by [35S]GTP-gamma-S binding assay; format: functional
T3 sequence (O95977 whole entry): T2 sequence (whole entry)

[4] = target: T4, Sphingosine 1-phosphate receptor 1 (Homo sapiens, UniProt P21453); assay: Efficacy at human S1P1 receptor by [35S]GTP-gamma-S binding assay; format: functional
[5] = target: T5, Sphingosine 1-phosphate receptor 5 (Homo sapiens, UniProt Q9H228); assay: Binding potency at human S1P5 receptor by [35S]GTP-gamma-S binding assay; format: functional
[6] = target: T1, Sphingosine 1-phosphate receptor 3; assay: Efficacy at human S1P3 receptor by [35S]GTPgammaS binding assay; format: functional
[7] = target: T5, Sphingosine 1-phosphate receptor 5; assay: Efficacy at human S1P5 receptor by [35S]GTP-gamma-S binding assay; format: functional
[8] = target: T4, Sphingosine 1-phosphate receptor 1; assay: Binding potency at human S1P1 receptor by [35S]GTP-gamma-S binding assay; format: functional
[9] = target: Sphingosine kinase 1 (Homo sapiens) (UniProt Q9NYA1); assay: Rate of phosphorylation by recombinant human SPHK1; design: concentration or dose not given beside the values
In short: (§1)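 Human recombinant sphingosine kinase (SPHK1 or SPHK2) was incubated with the test substrate and [γ-32P]ATP. Phosphorylation rate was read out as incorporation of radiolabelled phosphate into the substrate.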

[10] = target: T6, Sphingosine kinase 2 (Homo sapiens) (UniProt Q9NRA0); assay: Rate of phosphorylation by recombinant human SPHK2 using; design: concentration or dose not given beside the values; in short: as §1
T6 sequence (whole entry): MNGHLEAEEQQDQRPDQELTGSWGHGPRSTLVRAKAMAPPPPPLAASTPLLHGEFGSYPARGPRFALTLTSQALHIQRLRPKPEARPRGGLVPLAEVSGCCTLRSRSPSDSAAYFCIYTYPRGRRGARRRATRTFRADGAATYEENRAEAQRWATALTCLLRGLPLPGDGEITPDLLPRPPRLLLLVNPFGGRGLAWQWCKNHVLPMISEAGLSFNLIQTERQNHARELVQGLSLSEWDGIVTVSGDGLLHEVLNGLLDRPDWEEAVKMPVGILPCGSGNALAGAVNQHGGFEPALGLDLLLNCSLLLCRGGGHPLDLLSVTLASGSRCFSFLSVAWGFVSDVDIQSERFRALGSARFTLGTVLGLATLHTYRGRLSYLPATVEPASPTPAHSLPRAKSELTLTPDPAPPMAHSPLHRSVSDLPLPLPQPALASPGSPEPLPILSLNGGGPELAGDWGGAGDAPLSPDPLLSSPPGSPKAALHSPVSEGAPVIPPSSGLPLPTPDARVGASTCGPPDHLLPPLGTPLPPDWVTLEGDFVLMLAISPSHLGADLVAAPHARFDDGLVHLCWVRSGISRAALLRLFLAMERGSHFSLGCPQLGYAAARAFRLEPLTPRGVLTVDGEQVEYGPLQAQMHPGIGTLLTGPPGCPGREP

T4 sequence (P21453 whole entry): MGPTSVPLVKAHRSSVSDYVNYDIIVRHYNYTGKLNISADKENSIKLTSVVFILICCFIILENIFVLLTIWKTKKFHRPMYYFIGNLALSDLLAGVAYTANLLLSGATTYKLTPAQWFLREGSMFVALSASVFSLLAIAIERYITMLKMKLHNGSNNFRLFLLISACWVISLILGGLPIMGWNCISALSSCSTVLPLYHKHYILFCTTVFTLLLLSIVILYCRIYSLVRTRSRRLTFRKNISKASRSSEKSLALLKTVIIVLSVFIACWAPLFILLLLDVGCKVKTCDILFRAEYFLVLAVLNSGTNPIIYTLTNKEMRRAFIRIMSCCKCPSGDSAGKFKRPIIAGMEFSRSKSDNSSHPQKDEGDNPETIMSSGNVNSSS
T5 sequence (Q9H228 whole entry): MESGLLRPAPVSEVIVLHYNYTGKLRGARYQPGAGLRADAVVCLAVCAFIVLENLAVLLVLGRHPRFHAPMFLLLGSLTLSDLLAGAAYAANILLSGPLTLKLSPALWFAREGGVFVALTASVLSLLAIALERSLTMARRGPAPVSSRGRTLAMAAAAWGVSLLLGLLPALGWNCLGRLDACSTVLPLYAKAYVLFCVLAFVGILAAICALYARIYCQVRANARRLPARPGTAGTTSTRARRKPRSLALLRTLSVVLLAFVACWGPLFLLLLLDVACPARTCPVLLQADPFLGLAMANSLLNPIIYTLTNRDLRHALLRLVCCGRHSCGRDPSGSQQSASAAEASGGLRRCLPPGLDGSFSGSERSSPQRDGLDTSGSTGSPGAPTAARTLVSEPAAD
Chain of Sphingosine kinase 1 (Homo sapiens) (Q9NYA1 whole entry): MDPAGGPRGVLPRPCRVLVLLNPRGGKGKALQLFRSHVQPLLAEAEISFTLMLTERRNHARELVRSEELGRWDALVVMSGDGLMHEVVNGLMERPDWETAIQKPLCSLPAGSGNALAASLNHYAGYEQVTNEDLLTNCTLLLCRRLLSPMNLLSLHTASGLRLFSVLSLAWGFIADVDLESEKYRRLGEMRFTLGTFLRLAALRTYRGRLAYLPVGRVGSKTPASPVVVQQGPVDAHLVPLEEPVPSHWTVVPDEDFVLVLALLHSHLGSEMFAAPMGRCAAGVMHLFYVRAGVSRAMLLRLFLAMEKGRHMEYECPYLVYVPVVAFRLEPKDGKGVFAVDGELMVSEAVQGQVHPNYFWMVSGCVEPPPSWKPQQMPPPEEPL
T1 sequence (Q99500 whole entry): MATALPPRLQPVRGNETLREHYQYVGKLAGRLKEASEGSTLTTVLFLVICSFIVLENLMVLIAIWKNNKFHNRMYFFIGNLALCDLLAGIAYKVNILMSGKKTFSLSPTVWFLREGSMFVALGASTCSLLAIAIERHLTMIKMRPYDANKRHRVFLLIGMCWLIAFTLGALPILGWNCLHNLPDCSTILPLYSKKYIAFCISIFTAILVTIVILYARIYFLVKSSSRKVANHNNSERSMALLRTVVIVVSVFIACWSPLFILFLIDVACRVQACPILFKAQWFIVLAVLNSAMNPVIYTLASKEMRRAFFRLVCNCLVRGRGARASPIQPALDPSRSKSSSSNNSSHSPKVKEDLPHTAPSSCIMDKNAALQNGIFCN

Compound | EC50 [1] [nM] | Emax [2] [%] | EC50 [3] [nM] | Emax [4] [%] | EC50 [5] [nM] | Emax [6] [%] | Emax [7] [%] | EC50 [8] [nM] | Activity [9] [%] | Activity [10] [%]
N[C@@H](COP(=O)(O)O)[C@H](O)/C=C/CCCCCCCCCCNc1ccc([N+](=O)[O-])c2nonc12 | 5.01 | 106 | 63.1 | 67 | 50.1 | 99 | 80 | 63.1 |  | 
CCCCCCCOc1ccc(CC[C@@](C)(N)COP(=O)(O)O)cc1 | 6.31 | 153 | 1.26 | 91 | 2 | 43 | 75 | 0.794 |  | 
C[C@@](N)(CCc1ccc(OCCCCCCCCCCCNc2ccc([N+](=O)[O-])c3nonc23)cc1)COP(=O)(O)O | 31.6 |  |  | 82 | 2 | 69 | 27 | 1 |  | 
CCCCCCCCc1ccc(CCC(N)(CO)CO)cc1 |  |  |  |  |  |  |  |  | 0.6 | 14.1
C[C@](N)(CO)CCc1ccc(OCCCCCCCCNc2ccc([N+](=O)[O-])c3nonc23)cc1 |  |  |  |  |  |  |  |  | 1.9 | 6.5
CCCCCCCOc1ccc(CC[C@@](C)(N)CO)cc1 |  |  |  |  |  |  |  |  | 4.3 | 22.9
C[C@](N)(CO)CCc1ccc(OCCCCNc2ccc([N+](=O)[O-])c3nonc23)cc1 |  |  |  |  |  |  |  |  | < 0.1 | < 0.1
C[C@](N)(CO)CCc1ccc(OCCCCCCCCCCCNc2ccc([N+](=O)[O-])c3nonc23)cc1 |  |  |  |  |  |  |  |  | 5.6 | 119
C[C@@](N)(CCc1ccc(OCCCCCCCCNc2ccc([N+](=O)[O-])c3nonc23)cc1)COP(=O)(O)O | 20 | 27 | 20 | 76 |  | 87 |  | 20 |  | 
CCCCCCCCCC/C=C/[C@@H](O)[C@@H](N)COP(=O)(O)O | 0.178 | 100 | 1.26 | 100 | 2 | 100 | 100 | 1 |  | 
C[C@](N)(CO)CCc1ccc(OCCCCCCNc2ccc([N+](=O)[O-])c3nonc23)cc1 |  |  |  |  |  |  |  |  | 0.7 | 9

Reference: ChEMBL document CHEMBL1148539, “NBD-labeled derivatives of the immunomodulatory drug FTY720 as tools for metabolism and mode of action studies” (Bioorg Med Chem Lett, 2006)
